Measurements as given in ChEMBL document CHEMBL5715959, “Inhibition of histone methyltransferase EZH2 in Schistosoma mansoni in vitro by GSK343 reduces egg laying and decreases the expression of genes implicated in DNA replication and noncoding RNA metabolism” (2018).
Activity calls are given as the source filed them. No cut-off for these calls is given here.

Experiments:
[1] = test system: Schistosoma mansoni; assay: Cytotoxicity against juvenile Schistosoma mansoni assessed as decrease in viability at 10 to 20 uM incubated for 48 hrs by CellTiter-Glo Luminescent assay relative to control; assay type: functional; conditions: dose 10-20 µM
How it was run: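 Perfused juvenile worms cultured in supplemented RPMI (10% FBS, 37°C, 5% CO2), exposed 24 or 48 h to compound or 0.1% DMSO. Total parasite ATP read by luminescence, given as % of vehicle; three replicate experiments of 10 juveniles each, mean ± SD.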

[2] = test system: Schistosoma mansoni; assay: Antischistosomal activity against juvenile Schistosoma mansoni assessed as presence of blisters in dorsal tegument at 20 to 50 uM incubated for 48 hrs by scanning electron microscopy analysis; assay type: functional, organism-based; conditions: dose 20-50 µM
How it was run: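 Juvenile worms recovered by perfusion, five per well in supplemented RPMI (10% FBS, antibiotics, 37°C, 5% CO2), 2 h adaptation, then exposed 48 h to compound or 0.1% DMSO. Fixed in modified Karnovsky reagent (pH 7.4), washed in cacodylate buffer, post-fixed 1 h in 1% osmium tetroxide, ethanol-dehydrated, critical-point dried, gold-sputtered and imaged by scanning electron microscopy.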

[3] = test system: Schistosoma mansoni; assay: Antischistosomal activity against Schistosoma mansoni assessed as down-regulated FA binding protein mRNA level in schistosomula at 20 uM incubated for 48 hrs by RT-qPCR analysis; assay type: functional, organism-based
How it was run: (§1)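 Schistosomula (supplemented M169) or adult worms (supplemented RPMI) were treated 48 h with 20 μM GSK343 or 0.1% DMSO at 37°C, 5% CO2. qPCR normalizer genes were chosen from RNA-seq data as those with TPM >1 and a treated/control ratio of 0.9–1.1 that were not differentially expressed. Relative expression was calculated by comparative Ct; significance by t-test.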

[4] = test system: Schistosoma mansoni; assay: Antischistosomal activity against female Schistosoma mansoni assessed as down-regulated p48 mRNA level at 20 uM incubated for 48 hrs by RT-qPCR analysis; assay type: functional, organism-based
[5] = test system: Schistosoma mansoni; assay: Cytotoxicity against adult Schistosoma mansoni assessed as reduction in ATP quantification at 20 uM incubated for 48 hrs by CellTiter-Glo Luminescent assay relative to control; assay type: functional; set-up: scale not given: the % may be the effect or the level left
How it was run: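 Worm pairs in supplemented RPMI (10% FBS, 37°C, 5% CO2) exposed 48 h to compound or 0.1% DMSO. ATP measured by luminescence in freshly lysed worms and expressed as % of vehicle signal; three replicate experiments, 10 pairs each, mean ± SD.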

[6] = test system: Schistosoma mansoni; assay: Antischistosomal activity against adult female Schistosoma mansoni assessed as decrease in number of eggs laid at 20 uM incubated for 24 to 48 hrs by […] analysis relative to control; assay type: functional; set-up: scale not given: the % may be the effect or the level left; conditions: time 24-48 hrs
[7] = test system: Schistosoma mansoni; assay: Antischistosomal activity against Schistosoma mansoni assessed as decreased H3K27me3 level in schistosomula at 20 uM incubated for 48 hrs by Western blotting analysis; assay type: functional, organism-based
How it was run: (§2)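 About 10,000 schistosomula were treated 48 h with 20 μM GSK343 or vehicle, then sonicated in Triton X-100 lysis buffer with PMSF and protease inhibitors. Supernatant nuclear extract (BCA-quantified, 10 μg) was run on 15% SDS-PAGE and blotted to nitrocellulose. Blots were probed with mark-specific monoclonal antibodies, then IRDye secondaries; infrared imaging was used and signals were normalized to total H3. t-test.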

[8] = test system: Schistosoma mansoni; assay: Antischistosomal activity against adult Schistosoma mansoni assessed as decreased motility at 20 uM incubated for 48 hrs by inverted microscope analysis relative to control; assay type: functional; set-up: scale not given: the % may be the effect or the level left
How it was run: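 Paired adult worms were cultured in RPMI/10% FBS with antibiotics at 37°C, 5% CO2, with GSK343 or 0.1% DMSO. They were viewed by inverted microscope at 3, 6, 12, 24 and 48 h. Motility was scored on a 0–3 scale (3 full movement, 1.5 partial or immobile but alive, 0 dead); death meant no movement over more than 2 min. Pairing was recorded. Three experiments, each with 10 pairs; mean ± SD.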

[9] = test system: Schistosoma mansoni; assay: Antischistosomal activity against Schistosoma mansoni assessed as down-regulated LDL receptor mRNA level in schistosomula at 20 uM incubated for 48 hrs by RT-qPCR analysis; assay type: functional, organism-based; how it was run: as §1
[10] = test system: Schistosoma mansoni; assay: Antischistosomal activity against adult female Schistosoma mansoni assessed as presence of peeling in dorsal region at 20 uM incubated for 24 to 48 hrs by scanning electron microscopy analysis; assay type: functional, organism-based; conditions: time 24-48 hrs
How it was run: (§3)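 Adult couples were taken by perfusion into supplemented RPMI, one couple per well, and adapted 2 h at 37°C, 5% CO2. They were exposed to 20 μM GSK343 or 0.1% DMSO for 24 and 48 h. Fixation used modified Karnovsky with osmium post-fix, followed by ethanol dehydration, critical-point drying, gold sputtering and scanning electron microscopy of tegument surfaces.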

[11] = test system: Schistosoma mansoni; assay: Antischistosomal activity against Schistosoma mansoni assessed as increased H3K9ac level in schistosomula at 20 uM incubated for 48 hrs by Western blotting analysis; assay type: functional, organism-based; how it was run: as §2
[12] = test system: Schistosoma mansoni; assay: Antischistosomal activity against Schistosoma mansoni assessed as down-regulated Val7 mRNA level in schistosomula at 20 uM incubated for 48 hrs by RT-qPCR analysis; assay type: functional, organism-based; how it was run: as §1
[13] = test system: Schistosoma mansoni; assay: Antischistosomal activity against Schistosoma mansoni assessed as developmental changes at 20 uM incubated for 24 hrs by scanning electron microscopy analysis; assay type: functional, organism-based
How it was run: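 Newly transformed schistosomula were held 16 h in M169 with 2% FBS, serotonin, hypoxanthine, hydrocortisone, triiodothyronine and antibiotics at 37°C, 5% CO2, at 2,000 per well. They were then exposed to 20 μM GSK343 or 0.1% DMSO for 24 and 48 h. Fixation was modified Karnovsky (pH 7.4) with 1% osmium post-fix, then ethanol dehydration, critical-point drying, gold coating and SEM. Lengths came from three experiments, each with 20 schistosomula.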

[14] = test system: Schistosoma mansoni; assay: Antischistosomal activity against Schistosoma mansoni assessed as death of schistosomula at 10 to 50 uM incubated for 24 to 72 hrs by propidium iodide staining based fluorescence microscope analysis; assay type: functional, organism-based; conditions: dose 10-50 µM, time 24-72 hrs
How it was run: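 Schistosomula were cultured in supplemented M169 with 10–50 μM GSK343 or 0.1% DMSO for 24, 48 and 72 h. A fresh well set was used per time point, with 2 μg/mL propidium iodide (dead) plus 0.5 μg/mL fluorescein diacetate (live) added. Parasites were read immediately by light and fluorescence microscopy; percent viable was computed against total parasites. About 3600 schistosomula per condition over four biological replicates; 70% ethanol served as positive control.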

[15] = test system: Schistosoma mansoni; assay: Antischistosomal activity against Schistosoma mansoni assessed as down-regulated Glucose transport protein mRNA level in schistosomula at 20 uM incubated for 48 hrs by RT-qPCR analysis; assay type: functional, organism-based; how it was run: as §1
[16] = test system: Schistosoma mansoni; assay: Antischistosomal activity against adult female Schistosoma mansoni assessed as presence of fissures in egg shell at 20 uM incubated for 24 to 48 hrs by scanning electron microscopy analysis; assay type: functional, organism-based; conditions: time 24-48 hrs
How it was run: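 Eggs released by couples kept 24 or 48 h with 20 μM GSK343 or 0.1% DMSO in supplemented RPMI were fixed in modified Karnovsky with osmium post-fix. They were dehydrated, critical-point dried, gold-coated and imaged by SEM; total egg area dimension was measured.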

[17] = test system: Schistosoma mansoni; assay: Antischistosomal activity against adult male Schistosoma mansoni assessed as lesions of tegument around tubercles at 20 uM incubated for 48 hrs by scanning electron microscopy analysis; assay type: functional, organism-based; how it was run: as §3

Activity [3]: Active | Activity [9]: Active
Structure (SMILES): CCCc1cc(C)[nH]c(=O)c1CNC(=O)c1cc(-c2ccnc(N3CCN(C)CC3)c2)cc2c1cnn2C(C)C
Activity [1]: 20% | Activity [2]: Active | Activity [4]: Active | Activity [5]: 50% | Activity [6]: 40% | Activity [7]: Active | Activity [8]: ~40% | Activity [10]: Active | Activity [11]: Active | Activity [12]: Active | Activity [13]: inactive | Activity [14]: Active | Activity [15]: Active | Activity [16]: Active | Activity [17]: Active
